# Scp1 inh = blocks human Scp-1 phosphatase activity; Q9GZU7; Recombinant Scp1, phosphopeptide, malachite green phosphate absorbance; inhibition, % at 20 µM; 340,000 tested, 0.88% active; AID 493091;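 active means inhibition above about 50% at 20 µM, limit read from the data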;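 further: plate controls were DMSO wells with enzyme for no effect and wells lacking enzyme for full effect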
#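 Material: truncated SCP-1 phosphatase (76-261aa) / Buffer or medium: 50 mM Tris acetate pH 5.5, 0.005% Tween-20, 10 mM MgCl2 / Compound dosing: one concentration, 20 µM, with 1.0% DMSO / Incubation: 45 min room-temperature reaction, 5 min colour, 30 min stabiliser / Detection: colorimetric free-phosphate detection, absorbance 630 nm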
# Rpn11 inh = inhibitors of human proteasome Rpn11 | AID 588493 | inhibition, % at 20 µM | 360,000 tested, 0.59% active | O00487 | human 26S proteasome, Ub4-pepOG fluorescence polarization; 20S core pre-blocked with epoxomicin;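 active means inhibition at 20 µM, scaled to each plate's controls, above about 33%, limit read from the data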
# Target sequence (O00487 whole entry, looked up): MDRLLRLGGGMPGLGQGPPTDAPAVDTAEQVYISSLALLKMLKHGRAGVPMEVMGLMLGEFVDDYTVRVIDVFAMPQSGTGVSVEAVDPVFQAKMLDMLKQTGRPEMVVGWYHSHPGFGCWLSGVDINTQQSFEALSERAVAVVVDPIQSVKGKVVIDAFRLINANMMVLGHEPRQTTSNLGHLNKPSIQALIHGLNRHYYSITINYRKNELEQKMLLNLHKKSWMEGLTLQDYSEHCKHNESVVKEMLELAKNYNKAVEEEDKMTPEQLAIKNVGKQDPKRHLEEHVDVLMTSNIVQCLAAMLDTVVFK
# LMPTP inh = blocks human LMPTP phosphatase. 360,000 tested, 0.22% active. P24666. recombinant LMPTP-A, OMFP fluorogenic substrate, fluorescence intensity. inhibition, % at 20 µM;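 active means compounds that cut the enzyme signal by at least half of the control window in the single-dose screen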;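 further: plate controls were DMSO wells with enzyme plus substrate for no effect and substrate without enzyme for full effect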
#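 Assay system: LMPTP-A enzyme. Input: 0.625 nM LMPTP-A final. Probe or stimulus: 400 µM OMFP. Compound dosing: single 20 µM dose. Schedule: 50 min dark incubation at room temperature. Detection: fluorescence intensity of OMFP turnover product. Read-out: percent inhibition versus substrate-only and uninhibited controls. Benchmarks: no-enzyme low control, uninhibited high control.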
# DNMT1 block = DNMT1 (human) enzyme inhibition. inhibition (reported as % activation of signal), % at 10 µM. DNMT1 molecular beacon, Hinp1I cleavage, fluorescence. P26358. 360,000 tested, 0.83% active; in the data active means inhibition above about 50%
# STEP block = inhibitors of human striatal-enriched phosphatase STEP. recombinant STEP, OMFP fluorogenic substrate, fluorescence. inhibition, % at 20 µM. 360,000 tested, 0.25% active;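 active means inhibition at 20 µM, scaled per plate between control wells, above about 37%, limit read from the data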;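 further: 0% = DMSO with enzyme and substrate and 100% = substrate only without enzyme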
#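 Material: STEP (striatal-enriched tyrosine phosphatase) enzyme, cell-free | Medium: 50 mM Bis-Tris pH 6.0 with 2.5 mM DTT and 0.005% Tween 20 | Read-out: Percent inhibition scaled to no-enzyme and uninhibited-enzyme controls, plate-pattern corrected | Signal: Fluorescence read at 480 nm ex / 540 nm em | Times: 20 min reaction, room temperature, in the dark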
# SUMO1 PPI mod = SUMO1-SIM interaction modulation; SUMO1 binding to a labelled peptide, TR-FRET, 1 h; inhibition, % at 20 µM; P63165; 360,000 tested, 0.33% active; in the data active means inhibition above about 37%
# Target sequence (P63165 whole entry, looked up): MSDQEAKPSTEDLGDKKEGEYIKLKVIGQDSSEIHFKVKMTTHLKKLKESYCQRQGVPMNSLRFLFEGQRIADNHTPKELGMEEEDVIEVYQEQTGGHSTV
# Scp-1 conf = confirmation of human Scp-1 phosphatase inhibitors; 2,500 tested, 61% active; inhibition, % at 20 µM; shares compounds with Scp1 inh; recombinant SCP-1 catalytic domain, phosphate release, malachite green absorbance;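 further: plate controls were DMSO with enzyme for no effect and buffer wells lacking enzyme for full effect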
# Scp-1 MG ctr = colorimetric interference in Scp-1 counter-screen; 2,500 tested, under 10 active; Colorimetric interference counterscreen, malachite green absorbance 630 nm; apparent inhibition (interference), % at 20 µM; shares compounds with Scp1 inh;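 further: compounds added after enzyme reaction finished so only phosphate colour detection is probed; plate controls were DMSO wells with completed Scp-1 reaction for no effect and substrate wells lacking enzyme for full effect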
# Scp-1 Tm shift = validation of human Scp-1 inhibitors by thermal shift binding | shares compounds with Scp1 inh | Recombinant SCP1, Sypro Orange thermal shift Tm | thermal shift relative to vanadate control, % at 40 µM | 1,500 tested, 25% active | AID 540329;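 active means substances whose mean melting-temperature shift, as a percentage of the reference inhibitor's shift, reaches about 5.3%, limit read from the data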;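 further: 0% = Tm of DMSO wells and 100% = Tm with sodium orthovanadate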
# DNMT1 confirm = DNMT1 inhibition confirmation, single concentration; shares compounds with DNMT1 block; DNMT1 molecular beacon HinP1I cleavage, fluorescence; inhibition, % at 10 µM; 2,300 tested, 8% active; AID 602385;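 active means average inhibition of at least 30% in the single-concentration confirmation test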
# DNMT1 interf = shows spectral interference in the DNMT1 beacon assay; shares compounds with DNMT1 block; DNMT1 molecular beacon spectral interference counterscreen, fluorescence 485/520; activation (fluorescence interference), % at 10 µM; 2,300 tested, 1% active;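 active means activation of at least 30% at 10 µM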;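 further: DNMT1 catalytic domain with a HinP1I cleavage step and a FAM/dabcyl DNA beacon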
# Active calls of the source: *; x = no result shown. Rows were chosen to be rich in hits. Some 2.3% of all compounds tested hit in one or more screens of this group.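 How the source made its calls, unless noted: active means inhibition of at least 30% at 20 µM; inactive means the rest.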
SMILES,Scp1 inh,Rpn11 inh,LMPTP inh,DNMT1 block,STEP block,SUMO1 PPI mod,Scp-1 conf,Scp-1 MG ctr,Scp-1 Tm shift,DNMT1 confirm,DNMT1 interf
CCn1nnc(NC(=O)CSc2ccc(Cl)cc2)n1,51.4*,-2.2,6.0,65.7*,-1.1,3.9,72.0*,-5.7,2.5,4.7,2.2
CCC(=O)Nc1cc(C(=O)O)ccc1S(=O)(=O)c1ccc(C)cc1,66.9*,-10.5,-1.4,63.4*,9.0,7.1,56.5*,-4.9,3.6,-0.6,1.2
O=C(Nc1ccc2c(c1)OCO2)c1cc2ncc(Br)cn2n1,57.4*,-23.8,36.5,59.4*,11.6,8.7,66.4*,-5.2,1.1,0.0,-2.1
C/C(=N\NC(=O)c1cccc(S(=O)(=O)N2CCOCC2)c1)c1ccc(C#N)cc1,-12.6,-3.8,-0.6,0.5,-1.1,-9.7,x,x,x,x,x
C=CCOC(=O)C1=C[C@@H](C2CCCCC2)C[C@@H](OCc2ccc(CO)cc2)O1,41.8,10.5,1.6,-5.9,-0.9,4.5,x,x,x,x,x
O=C(CCc1n[nH]c(=O)[nH]c1=O)N/N=C/c1ccco1,81.0*,-30.2,39.7,51.1*,38.4,30.9,56.0*,-7.1,-1.4,2.4,7.2
NS(=O)(=O)c1ccc(CNC(=O)/C=C/c2ccco2)cc1,84.2*,10.1,5.6,89.8*,4.4,20.7,70.1*,-5.4,2.8,9.2,8.9
CCn1c(SCC(=O)Nc2sc3c(c2C#N)CCCC3)nnc1-c1ccco1,-4.2,-1.4,1.6,1.5,1.4,-1.0,x,x,x,x,x
Clc1ccc(-c2ccc(-c3nn4c(-c5ccco5)nnc4s3)o2)cc1,77.3*,18.1,26.2,78.1*,4.6,30.0,50.0*,-10.6,-0.5,2.1,-0.6
CSc1ccc(C(O)c2ncc(-c3ccccc3Cl)[nH]2)cc1 (stereo unspecified),x,3.6,-1.2,-5.7,-3.8,5.7,x,x,x,x,x
C#Cc1ccc([C@@H]2C=C(C(=O)O)O[C@H](OCC)[C@H]2CCCO)cc1,52.6*,-0.4,-1.2,52.4*,11.9,30.5,47.2*,-17.2,-13.0,3.2,0.3
O=C(CSc1ccsc1[N+](=O)[O-])Nc1cc(F)ccc1F,72.3*,-10.6,21.4,69.7*,5.0,-0.3,66.0*,-16.4,8.1*,18.7,0.3
COc1cccc(C(=O)Nc2ccc3c(c2)C(=O)c2ccccc2C3=O)c1,74.6*,-10.8,33.1,73.6*,59.6*,3.9,64.2*,-9.6,5.4*,7.5,-1.4
CCC(CO)Oc1cc(NC(=O)c2ccccc2Cl)c2ncn(C(C)C)c2c1 (stereo unspecified),-1.6,25.8,-1.4,-9.2,0.5,-1.9,x,x,x,x,x
O=C(O)C1=C(C(=O)O)C2C=CC1C2,72.0*,0.3,0.6,60.4*,33.3,24.5,51.6*,-15.0,-3.0,5.0,2.4
Cc1ccc(C(=O)NCc2occc2C(=O)O)o1,53.3*,-10.5,-2.6,53.0*,5.1,2.9,52.5*,-5.7,-0.3,3.1,1.2
Cc1cc(=O)[nH]c(SCC(=O)Nc2ccc(C(=O)O)cc2)n1,-2.0,2.8,-0.4,0.7,-0.6,0.8,x,x,x,x,x
CCOC(=O)Cn1nc(C)n(-c2c(C)cccc2C)c1=O,-9.1,-1.6,-1.9,1.2,-3.8,6.3,x,x,x,x,x
Cn1c(NC(=O)COc2ccccc2)cc(=O)n(C)c1=O,8.9,-5.8,-0.4,-1.1,1.8,3.0,-12.8,-16.9,x,x,x
